Assay results taken from ChEMBL document CHEMBL5724801, “EUbOPEN Chemogenomics Library - Multiplex” (2024).
Where “and” joins values, the source holds several entries; their conditions need not be identical. Equal entries are not always repeated.

System: U2OS
Test: Multiplex assay against U2OS
Type: toxicity, cell-based
Conditions: human
Outline: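 Four dyes were applied at seeding to live cells: Hoechst33342, BioTracker Green Microtubule Cytoskeleton Dye, MitoTracker Red and Annexin V Alexa Fluor 680. Imaging after compound addition used a CQ1 microscope at 37°C and 5% CO2. CellPathfinder machine-learning gating then sorted cells into Hoechst high-intensity objects or normal cells, normal cells into healthy, pyknosed or fragmented nuclei, and pyknosed cells into mitotic or apoptotic, with tubulin, mitochondrial-mass and membrane-permeability phenotypes given as per cents of healthy-nucleus cells.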

[1] = 12 h, 1 µM, compound concentration 1 uM
[2] = 12 h, 10 µM, compound concentration 10 uM
[3] = 24 h, 1 µM, compound concentration 1 uM
[4] = 24 h, 10 µM, compound concentration 10 uM
[5] = 48 h, 1 µM, compound concentration 1 uM
[6] = 48 h, 10 µM, compound concentration 10 uM

Cc1ccc(C(C)(O)c2nc3ccccc3s2)c(C)c1 (configuration not stated)
Population Apoptotic (%) [1]: 86% and 100%
Population Fragmented Nuclei (%) [1]: 19% and 17%
Population Healthy Nuclei (%) [1]: 70% and 78%
Population Hoechst High Intensity Objects (%) [1]: 3% and 0%
Population Membrane Permeable-Phenotype (%) [1]: 4% and 9%
Population Mitochondria Different-Phenotype (%) [1]: 1% and 4%
Population Mitotic Cells (%) [1]: 13% and 0%
Population Normal (%) [1]: 96% and 99%
Population Pyknosed Nuclei (%) [1]: 9% and 3%
Population Tubulin-Different-Phenotype (%) [1]: 2% and 5%
Total Cell Count [1]: 249 and 141
Population Apoptotic (%) [2]: 100% and 66%
Population Fragmented Nuclei (%) [2]: 25% and 18%
Population Healthy Nuclei (%) [2]: 67% and 77%
Population Hoechst High Intensity Objects (%) [2]: 2% and 4%
Population Membrane Permeable-Phenotype (%) [2]: 9% and 3%
Population Mitochondria Different-Phenotype (%) [2]: 3% and 1%
Population Normal (%) [2]: 97% and 95%
Population Pyknosed Nuclei (%) [2]: 6% and 3%
Population Tubulin-Different-Phenotype (%) [2]: 3% and 1%
Total Cell Count [2]: 234 and 89
Population Apoptotic (%) [3]: 92% and 90%
Population Fragmented Nuclei (%) [3]: 22% and 13%
Population Healthy Nuclei (%) [3]: 69% and 80%
Population Hoechst High Intensity Objects (%) [3]: 1% and 0%
Population Membrane Permeable-Phenotype (%) [3]: 4% and 6%
Population Mitochondria Different-Phenotype (%) [3]: 0% and 3%
Population Mitotic Cells (%) [3]: 7% and 10%
Population Normal (%) [3]: 98% and 99%
Population Pyknosed Nuclei (%) [3]: 8% and 6%
Population Tubulin-Different-Phenotype (%) [3]: 3% and 4%
Total Cell Count [3]: 327 and 159
Population Apoptotic (%) [4]: 88% and 75%
Population Fragmented Nuclei (%) [4]: 22% and 16%
Population Healthy Nuclei (%) [4]: 71% and 75%
Population Hoechst High Intensity Objects (%) [4]: 1% and 4%
Population Membrane Permeable-Phenotype (%) [4]: 5% and 3%
Population Mitochondria Different-Phenotype (%) [4]: 3% and 1%
Population Mitotic Cells (%) [4]: 11% and 25%
Population Normal (%) [4]: 98% and 95%
Population Pyknosed Nuclei (%) [4]: 6% and 7%
Population Tubulin-Different-Phenotype (%) [4]: 3%
Total Cell Count [4]: 272 and 113
Population Apoptotic (%) [5]: 88% and 94%
Population Fragmented Nuclei (%) [5]: 16% and 15%
Population Healthy Nuclei (%) [5]: 74% and 76%
Population Hoechst High Intensity Objects (%) [5]: 2% and 3%
Population Membrane Permeable-Phenotype (%) [5]: 5% and 6%
Population Mitochondria Different-Phenotype (%) [5]: 2% and 3%
Population Mitotic Cells (%) [5]: 11% and 5%
Population Normal (%) [5]: 97% and 96%
Population Pyknosed Nuclei (%) [5]: 9% and 8%
Population Tubulin-Different-Phenotype (%) [5]: 2% and 5%
Total Cell Count [5]: 442 and 215
Population Apoptotic (%) [6]: 96% and 85%
Population Fragmented Nuclei (%) [6]: 23% and 11%
Population Healthy Nuclei (%) [6]: 69% and 83%
Population Hoechst High Intensity Objects (%) [6]: 2% and 5%
Population Membrane Permeable-Phenotype (%) [6]: 6% and 5%
Population Mitochondria Different-Phenotype (%) [6]: 1%
Population Normal (%) [6]: 97% and 94%
Population Pyknosed Nuclei (%) [6]: 7% and 5%
Population Tubulin-Different-Phenotype (%) [6]: 4%
Total Cell Count [6]: 365 and 147

N#Cc1cc(F)cc(-c2nc(-c3ccc(F)cn3)no2)c1
Population Apoptotic (%) [1]: 55% and 100%
Population Fragmented Nuclei (%) [1]: 24% and 17%
Population Healthy Nuclei (%) [1]: 65% and 79%
Population Hoechst High Intensity Objects (%) [1]: 1% and 0%
Population Membrane Permeable-Phenotype (%) [1]: 5% and 6%
Population Mitochondria Different-Phenotype (%) [1]: 0% and 5%
Population Normal (%) [1]: 98% and 99%
Population Pyknosed Nuclei (%) [1]: 10% and 4%
Population Tubulin-Different-Phenotype (%) [1]: 3% and 2%
Total Cell Count [1]: 178 and 101
Population Apoptotic (%) [2]: 76% and 88%
Population Fragmented Nuclei (%) [2]: 33% and 12%
Population Healthy Nuclei (%) [2]: 59% and 81%
Population Hoechst High Intensity Objects (%) [2]: 1%
Population Membrane Permeable-Phenotype (%) [2]: 8% and 7%
Population Mitochondria Different-Phenotype (%) [2]: 2% and 4%
Population Mitotic Cells (%) [2]: 23% and 11%
Population Normal (%) [2]: 98%
Population Pyknosed Nuclei (%) [2]: 6%
Population Tubulin-Different-Phenotype (%) [2]: 2% and 1%
Total Cell Count [2]: 196 and 151
Population Apoptotic (%) [3]: 90%
Population Fragmented Nuclei (%) [3]: 22% and 8%
Population Healthy Nuclei (%) [3]: 66% and 84%
Population Hoechst High Intensity Objects (%) [3]: 4% and 0%
Population Membrane Permeable-Phenotype (%) [3]: 8% and 2%
Population Mitochondria Different-Phenotype (%) [3]: 0% and 3%
Population Mitotic Cells (%) [3]: 9% and 10%
Population Normal (%) [3]: 95% and 99%
Population Pyknosed Nuclei (%) [3]: 11% and 8%
Population Tubulin-Different-Phenotype (%) [3]: 4% and 2%
Total Cell Count [3]: 197 and 126
Population Apoptotic (%) [4]: 93% and 88%
Population Healthy Nuclei (%) [4]: 60% and 85%
Population Hoechst High Intensity Objects (%) [4]: 1% and 0%
Population Membrane Permeable-Phenotype (%) [4]: 7% and 5%
Population Mitochondria Different-Phenotype (%) [4]: 0% and 1%
Population Mitotic Cells (%) [4]: 6% and 11%
Population Normal (%) [4]: 98% and 99%
Population Pyknosed Nuclei (%) [4]: 7% and 4%
Population Tubulin-Different-Phenotype (%) [4]: 2% and 1%
Total Cell Count [4]: 230 and 216
Population Apoptotic (%) [5]: 96% and 100%
Population Fragmented Nuclei (%) [5]: 18% and 15%
Population Healthy Nuclei (%) [5]: 71% and 79%
Population Hoechst High Intensity Objects (%) [5]: 1%
Population Membrane Permeable-Phenotype (%) [5]: 4%
Population Mitochondria Different-Phenotype (%) [5]: 0% and 3%
Population Mitotic Cells (%) [5]: 3% and 0%
Population Normal (%) [5]: 98%
Population Pyknosed Nuclei (%) [5]: 9% and 5%
Population Tubulin-Different-Phenotype (%) [5]: 2% and 1%
Total Cell Count [5]: 290 and 199
Population Apoptotic (%) [6]: 85% and 94%
Population Fragmented Nuclei (%) [6]: 30% and 10%
Population Healthy Nuclei (%) [6]: 62% and 84%
Population Hoechst High Intensity Objects (%) [6]: 1%
Population Membrane Permeable-Phenotype (%) [6]: 6% and 4%
Population Mitochondria Different-Phenotype (%) [6]: 2%
Population Mitotic Cells (%) [6]: 14% and 5%
Population Normal (%) [6]: 98%
Population Pyknosed Nuclei (%) [6]: 7% and 5%
Population Tubulin-Different-Phenotype (%) [6]: 3% and 2%
Total Cell Count [6]: 282 and 344

Cc1noc(-c2ccc(-c3ccc(CC(=O)O)cc3)cc2)c1NC(=O)O[C@H](C)c1ccccc1Cl
Population Apoptotic (%) [1]: 95% and 85%
Population Fragmented Nuclei (%) [1]: 21% and 19%
Population Healthy Nuclei (%) [1]: 69% and 74%
Population Hoechst High Intensity Objects (%) [1]: 4% and 0%
Population Membrane Permeable-Phenotype (%) [1]: 7% and 2%
Population Mitochondria Different-Phenotype (%) [1]: 5% and 2%
Population Mitotic Cells (%) [1]: 5% and 14%
Population Normal (%) [1]: 95% and 99%
Population Pyknosed Nuclei (%) [1]: 9% and 7%
Population Tubulin-Different-Phenotype (%) [1]: 4%
Total Cell Count [1]: 231 and 101
Population Apoptotic (%) [2]: 78% and 71%
Population Fragmented Nuclei (%) [2]: 29% and 11%
Population Healthy Nuclei (%) [2]: 61% and 83%
Population Hoechst High Intensity Objects (%) [2]: 2%
Population Membrane Permeable-Phenotype (%) [2]: 11% and 6%
Population Mitochondria Different-Phenotype (%) [2]: 4% and 2%
Population Mitotic Cells (%) [2]: 21% and 28%
Population Normal (%) [2]: 97%
Population Pyknosed Nuclei (%) [2]: 9% and 5%
Population Tubulin-Different-Phenotype (%) [2]: 6%
Total Cell Count [2]: 242 and 138
Population Apoptotic (%) [3]: 96% and 77%
Population Fragmented Nuclei (%) [3]: 19% and 15%
Population Healthy Nuclei (%) [3]: 70% and 77%
Population Hoechst High Intensity Objects (%) [3]: 2% and 0%
Population Membrane Permeable-Phenotype (%) [3]: 5% and 4%
Population Mitochondria Different-Phenotype (%) [3]: 4% and 3%
Population Normal (%) [3]: 97% and 99%
Population Pyknosed Nuclei (%) [3]: 9% and 7%
Population Tubulin-Different-Phenotype (%) [3]: 3% and 6%
Total Cell Count [3]: 277 and 125
Population Apoptotic (%) [4]: 92% and 90%
Population Fragmented Nuclei (%) [4]: 24% and 12%
Population Healthy Nuclei (%) [4]: 65% and 80%
Population Hoechst High Intensity Objects (%) [4]: 1% and 2%
Population Membrane Permeable-Phenotype (%) [4]: 11% and 7%
Population Mitochondria Different-Phenotype (%) [4]: 2%
Population Mitotic Cells (%) [4]: 7% and 9%
Population Normal (%) [4]: 98% and 97%
Population Pyknosed Nuclei (%) [4]: 10% and 7%
Population Tubulin-Different-Phenotype (%) [4]: 5% and 4%
Total Cell Count [4]: 260 and 154
Population Apoptotic (%) [5]: 97% and 86%
Population Fragmented Nuclei (%) [5]: 15% and 18%
Population Healthy Nuclei (%) [5]: 75% and 72%
Population Hoechst High Intensity Objects (%) [5]: 1% and 0%
Population Membrane Permeable-Phenotype (%) [5]: 6%
Population Mitochondria Different-Phenotype (%) [5]: 3% and 4%
Population Normal (%) [5]: 98% and 100%
Population Pyknosed Nuclei (%) [5]: 9% and 8%
Population Tubulin-Different-Phenotype (%) [5]: 3% and 4%
Total Cell Count [5]: 408 and 170
Population Apoptotic (%) [6]: 92% and 85%
Population Fragmented Nuclei (%) [6]: 19% and 9%
Population Healthy Nuclei (%) [6]: 72% and 78%
Population Hoechst High Intensity Objects (%) [6]: 3% and 4%
Population Membrane Permeable-Phenotype (%) [6]: 7% and 6%
Population Mitochondria Different-Phenotype (%) [6]: 3% and 2%
Population Mitotic Cells (%) [6]: 7% and 14%
Population Normal (%) [6]: 96% and 95%
Population Pyknosed Nuclei (%) [6]: 8% and 11%
Population Tubulin-Different-Phenotype (%) [6]: 5% and 4%
Total Cell Count [6]: 344 and 241
